The results in this text go back to ChEMBL document CHEMBL1154615, “Hydroxamates: relationships between structure and plasma stability” (J Med Chem, 2009).

Series [1] can be described thus: Stability in potassium phosphate buffer at pH 7.4. Type of series: physicochemical.
The nature of series [2]: (§1) Metabolic stability in Sprague-Dawley rat plasma at 10 uM by LC-MS/MS analysis. Type of series: ADME, cell-free. To be noted: Sprague-Dawley. The procedure, abridged:
(§2)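 Pooled mixed-gender Sprague Dawley lithium-heparin rat plasma, 80 µL per time point in duplicate. Plasma is pre-incubated 5 min at 37 °C, then 30 min with 2 mM PMSF (final) where applied. Compound is added to 10 µM final in 1% DMSO. Quantified by LC-MSMS (MRM or SIM) against an internal standard with a per-compound calibration curve. Result is reported as t1/2.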

A short description of series [3]: Stability in phosphate buffer saline at pH 7.4. The format is physicochemical.
The species named for series [4] is Homo sapiens. The series can be described thus: Metabolic stability in human plasma by LC-MS/MS analysis.
Series [5] deals with Plasma. Description: (§3) Metabolic stability in Sprague-Dawley rat plasma at 10 uM by LC-MS/MS analysis in presence of esterase inhibitor PMSF. Type of series: ADME, cell-free. To be noted: 10 µM. The procedure, abridged:
as §2

Series [6] in a line: Half life in rat at 100 mg/kg, po. The format is ADME, organism-based. On the set-up: dose 100 mg/kg, route oral. The settings on record: in vivo.
The nature of series [7]: Half life in po dosed rat. Type of series: ADME, organism-based. The settings on record: in vivo.
A short description of series [8]: as §3. The settings on record: Sprague-Dawley, with PMSF (esterase inhibitor). The format is ADME, cell-free. The gist of the method: as §2
A short description of series [9]: Half life in rat at 100 mg/kg, iv. Type of series: ADME, organism-based. On the set-up: dose 100 mg/kg, route intravenous. To be noted: in vivo.
Series [10] has as its system Plasma. The description is as §1. The format is ADME, cell-free. The settings on record: 10 µM. The gist of the method:
as §2

Broadly, the half-life is the time in which the quantity being followed falls by half. As to `O=C(CCc1ccccc1)NO`, the Stability result in series [1] is “Stable”. Besides, the half-life at 10 µM in series [2] was 1.5 h. Take `O=C(/C=C/c1ccccc1)NO`: in [1], the Stability entry is given as “Stable”. In series [2], this compound gave a half-life at 10 µM of 6.2 h. As to `O=C(NO)C(Cc1ccccc1)C(=O)NCc1ccc(F)cc1` (centres undefined), the Stability entry in series [1] is given as “Stable”. Besides, the half-life at 10 µM in series [2] is 0.8 h. Besides, the half-life in series [3] and in series [4] was greater than 24 h throughout. Also, in [5], the t1/2 is 15 h. Consider `O=C(NO)/C(=C\c1ccccc1)C(=O)NCc1ccc(F)cc1`, for which the Stability entry in [1] is recorded as “Stable”. This compound had a half-life at 10 µM in series [2] of 22 h. The half-life in series [3] and in series [4] was greater than 24 h throughout. Take `O=C(NCc1ccc(F)cc1)c1cc2ccccc2n(O)c1=O`: in [1], the Stability result is reported as “Stable”. This compound also displayed a half-life at 10 µM in [2] greater than 48 h.

As to `O=C(CC(=O)NCc1ccc(F)cc1)NO`, the Stability result in series [1] is given as “Stable”. In series [2], this compound had a half-life at 10 µM of 10.5 h. For `CC(C)Cc1ccc(C(=O)N(C)O)cc1`, the half-life in [6] was 0.3 h. Still for that read-out and setting: next, `CC(C)Cc1ccc(CC(=O)N(C)O)cc1`: less than 0.3 h. In the case of `O=C(NO)/C(=C/c1ccccc1)C(=O)NCc1ccc(F)cc1`, the Stability result in series [1] was “Stable”. This compound had a half-life at 10 µM in [2] of 4.1 h. Further, the half-life in series [3] and in series [4] was greater than 24 h in each case. `CC(=O)N1CCC(C(=O)NO)(S(=O)(=O)c2ccc(Oc3ccc(Cl)cc3)cc2)CC1` had a half-life in [7] of 0.86 h.

As to `O=C(COc1ccccc1)NO`, the Stability entry in series [1] is given as “Stable”. Also, the half-life at 10 µM in [2] is 3 h.

In the case of `O=C(CCOc1ccccc1)NO`, the Stability entry in [1] is given as “Stable”. This compound showed a half-life at 10 µM in series [2] of 1.4 h. In turn, `O=C(NO)C1(S(=O)(=O)c2ccc(Oc3ccc(Cl)cc3)cc2)CCN(C2CC2)CC1` had a half-life in series [7] of 0.74 h. Consider `O=C(NO)C1(C(=O)NCc2ccc(F)cc2)CC1`, for which, in series [1], the Stability entry is given as “Stable”. Further, the half-life at 10 µM in series [2] was 22.3 h. The like results for `O=C(Cc1ccc(F)cc1)NC(Cc1ccccc1)C(=O)NO` (centres undefined) were, in that order, “Stable” and 1.3 h. `CC(Cc1ccccc1)(C(=O)NO)C(=O)NCc1ccc(F)cc1` (centres undefined): in [1], the Stability result was “Stable”. Further, the half-life at 10 µM in series [2] came to 3 h. In the same order, the values of `CC(C(=O)NO)C(=O)NCc1ccc(F)cc1` (centres undefined) are “Stable” and 33 h. In the same order, the values of `CC(C)(C(=O)NO)C(=O)NCc1ccc(F)cc1` are “Stable” and 19.9 h. In the same order, the values of `O=C(NO)c1ccc(C#CC2CC2)cc1` are “Stable” and 4 h.

On to `CN(O)C(=O)C(Cc1ccccc1)C(=O)NCc1ccc(F)cc1` (centres undefined), for which, in series [1], the Stability entry is “Stable”. Also, the half-life at 10 µM in series [2] is 0.5 h. In the same order, the values of `CC(C)(C)OC(=O)N[C@H](Cc1ccccc1)C(=O)NO` are “Stable” and less than 1 h.

For `CCOC(=O)[C@H](CCc1ccccc1)N[C@@H](C)C(=O)N1CCC[C@H]1C(=O)O`, the half-life at 10 µM in series [2] is 0.05 h; in series [8], greater than 24 h. On to `CC1(C)ON=C(C(Cc2ccccc2)C(=O)NCc2ccc(F)cc2)O1` (centres undefined), for which the Stability entry in series [1] is listed as “Stable”. Besides, the half-life at 10 µM in series [2] was 1 h. Take `CN(O)C(=O)/C=C/c1ccc2ccccc2c1`: the half-life in series [9] is 6 min.

As to `CC(C)Cc1ccc(C(C)C(=O)N(C)O)cc1` (centres undefined), the half-life in [6] was greater than 0.3 h.

In turn, `CC(C)Cc1ccc(CCC(=O)N(C)O)cc1` returned a half-life in series [6] of less than 0.3 h. In turn, `CC(C)Cc1ccc(/C=C/C(=O)N(C)O)cc1` gave a half-life in series [6] of less than 0.3 h.

Regarding `CN1CCC(C(=O)NO)(S(=O)(=O)c2ccc(Oc3ccc(Cl)cc3)cc2)CC1`, the half-life in series [7] was 1.25 h.

`CCN1CCC(C(=O)NO)(S(=O)(=O)c2ccc(Oc3ccc(Cl)cc3)cc2)CC1` had a half-life in series [7] of 1.19 h. The same measure, in the same setting: next, `O=C(NO)C1(S(=O)(=O)c2ccc(Oc3ccc(Cl)cc3)cc2)CCNCC1`: 1.8 h.

In the case of `O=C(NO)c1ccccc1` [BENZOHYDROXAMATE], in series [1], the Stability result is reported as “Stable”. Moreover, the half-life at 10 µM in series [2] was greater than 24 h. For `CC(C)Cc1ccc(C(C)C(=O)NO)cc1` (centres undefined) [IBUPROXAM], in series [6], the half-life is 0.3 h. As to `O=C(Cc1ccccc1)NO` [PHENYLACETOHYDROXAMIC ACID], in [1], the Stability entry is reported as “Stable”. For the same compound, in series [2], the half-life at 10 µM is greater than 24 h. In the case of `O=C(CCCc1ccccc1)NO` [PHENYLBUTYRYLHYDROXAMIC ACID], in series [1], the Stability entry is “Stable”. The t1/2 in [10] is 2 h. In turn, `O=C(CCCCCCC(=O)Nc1ccccc1)NO` [VORINOSTAT] had a half-life at 10 µM in series [2] of 9.7 h.
